# Measurements taken from publication PMC3148296 (Molecular pharmaceutics, 2011).
# Tests used:
# [1] = system: 4T1 cells (αvβ3 positive); assay: In vitro photosensitizing; format: cell-based, Mouse; conditions: 4T1, 2 h incubation, 665 nm light 0-2 J/cm2, MTT 48 h later
# In short: (§1)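 Cells kept at 37°C in 5% CO₂ in medium with 10% FBS (4T1: RPMI-1640; A431: DMEM high glucose). Plated at 3000 cells/well and allowed to attach for 3 h. Test compound added at variable concentrations for 2 h in the dark, then replaced with drug-free medium. Irradiated with a 665 nm dye laser at 3.2 mW/cm². After 48 h in the dark: MTT for 4 h, DMSO, A570. Survival given as % of dark control; mean of 3 experiments, 6 wells each, SD.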
# [2] = system: A431 cells (αvβ3 negative); assay: In vitro photosensitizing; format: cell-based, Human; conditions: A431, 2 h incubation, 665 nm light 0-2 J/cm2, MTT 48 h later
# In short: as §1
# U87 cells = assay: In vitro cell uptake by flow cytometry; format: cell-based, Human
# 4T1 cells = assay: In vitro cell uptake by flow cytometry; format: cell-based, Mouse; conditions: 4T1, 2 h post incubation
# 4T1 tumors = assay: In vivo photosensitizing; set-up: species or system BALB/c mice; conditions: 10 mice/group
# In short: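 BALB/c mice received 1 × 10⁶ 4T1 cells s.c. in 50 μL PBS at the right shoulder. Treatment began at a mean tumor volume of 62.5 mm³ (50–70). Test compound given i.v. Unanesthetized, restrained mice were irradiated at 665 nm (1 cm² spot, 135 J/cm², 75 mW/cm²). Mice were checked daily for regrowth; volume = (L × W²)/2; mice euthanized at 400 mm³.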
# Solubility in solvents = format: physicochemical
# [3] = 0.25 μmol/kg, light at 24 h post injection
Substance,"in vitro PDT efficacy among HPPH and conjugates 7, 8, 10 [1]",in vitro phototoxicity compared to HPPH [2],"cell uptake among conjugates 7, 8 and 10 (U87 cells; U87, 400 nM and 800 nM, 2 h and 4 h post-incubation, flow cytometry)","cell uptake at 4 h versus 2 h incubation (U87 cells; U87, Figure S10)",cell uptake compared with HPPH (4T1 cells),tumor cure at day 60 (4T1 tumors; [3]),"mice tumor-free on day 60 (4T1 tumors; light at 2 h post injection, Figure 7A)","tumor cure at day 60 (4T1 tumors; 0.47 μmol/kg, light at 4 h post injection)","mice tumor-free on day 60 (4T1 tumors; light at 24 h post injection, Figure 7B)",dissolution in common polar solvents (Solubility in solvents),solubility in DMSO (Solubility in solvents)
3-devinyl-3-{1′-(hexyloxy)ethyl}pyropheophorbide-a–cyclo(RGDfK) conjugate [conjugate 7],most effective,less effective,highest uptake,significantly more at 4h,comparable,did not produce any cures,8/10,–,–,–,–
3-(1′-hexyloxyethyl)-3-devinylpyropheophorbide-a [HPPH],–,–,–,–,–,did not produce any cures,–,no cures,4/10,–,–
HPPH–cyclo(RGDfK) conjugate [conjugate 8],–,–,–,–,–,–,–,–,–,unsuccessful,partly soluble
